Converted amounts (≈) assume the structure as drawn. The source made the active and inactive calls. No cut-off for these calls is given here.
Experiments:
Escherichia coli = test: Antibacterial activity against Escherichia coli TISTR 780 by two-fold broth dilution method; assay type: functional
Salmonella typhimurium = test: Antibacterial activity against Salmonella typhimurium TISTR 292 by two-fold broth dilution method; assay type: functional, Salmonella enterica subsp. enterica serovar Typhimurium
Staphylococcus aureus [1] = test: Antibacterial activity against methicillin-resistant Staphylococcus aureus SK1 at >128 ug/mL by two-fold broth dilution method; assay type: functional, organism-based
Summary of the method: (§1)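 MRSA SK1 was tested in a panel with Gram-positive S. aureus TISTR 1466 and Gram-negative E. coli TISTR 780 and S. typhimurium TISTR 292. Values are in μg/mL.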

Staphylococcus aureus [2] = test: Antibacterial activity against Staphylococcus aureus TISTR 1466 at >128 ug/mL by two-fold broth dilution method; assay type: functional, organism-based
Staphylococcus aureus [3] = test: Antibacterial activity against Staphylococcus aureus TISTR 1466 by two-fold broth dilution method; assay type: functional
Staphylococcus aureus [4] = test: Antibacterial activity against methicillin-resistant Staphylococcus aureus SK1 by two-fold broth dilution method; assay type: functional; summary of the method: as §1

Molecule | MIC (Escherichia coli) [µg/mL] | MIC (Salmonella typhimurium; Salmonella enterica) [µg/mL] | MIC (Staphylococcus aureus [1]) | MIC (Staphylococcus aureus [2]) | MIC (Staphylococcus aureus [3]) | MIC (Staphylococcus aureus [4]) [µg/mL] | MIC (Salmonella typhimurium; Salmonella enterica subsp. enterica serovar Typhimurium) [µg/mL]
COc1c(O)ccc2c(=O)c3c(O)c4c(c(CC=C(C)C)c3oc12)OC(C)(C)C=C4 | 128 (≈ 313 µM) | 128 (≈ 313 µM) | inactive | inactive | – | – | –
C=CC(C)(C)c1c2c(c(O)c3c(=O)c4ccc(O)c(OC)c4oc13)C=CC(C)(C)O2 | 128 (≈ 313 µM) | 128 (≈ 313 µM) | – | – | 2 µg/mL (≈ 4.9 µM) | 4 (≈ 9.79 µM) | –
C=C(C)CC[C@@H]1C[C@]23CC4C(C)(C)c5ccccc5C(=O)C45C(=O)[C@@](CC=C(C)C)(C[C@@]1(C)[C@]52O)C3=O (relative stereo) | 128 (≈ 256 µM) | 128 (≈ 256 µM) | inactive | – | 128 µg/mL (≈ 256 µM) | – | –
C=C(C)CC[C@@H]1C[C@@]2(CC=C(C)C)C(=O)[C@]3(CC=C(C)C)C[C@@]1(C)C2(O)/C(=C(/O)c1ccccc1)C3=O (relative stereo) | 128 (≈ 255 µM) | 128 (≈ 255 µM) | – | – | 64 µg/mL (≈ 127 µM) | 64 (≈ 127 µM) | –
COc1c(CC=C(C)C)c(O)c2c(=O)c3ccc(O)c(OC)c3oc2c1CC=C(C)C [DOITUNGGARCINONE C] | 128 (≈ 302 µM) | – | – | – | 128 µg/mL (≈ 302 µM) | 128 (≈ 302 µM) | –
COc1c(CC=C(C)C)c(O)c2c(=O)c3ccc(O)c(O)c3oc2c1CC=C(C)C [DULXANTHONE B] | 128 (≈ 312 µM) | 128 (≈ 312 µM) | – | – | 32 µg/mL (≈ 78 µM) | 16 (≈ 39 µM) | –
CC(C)=CCc1c(O)c(CC=C(C)C)c2oc3c(O)ccc(O)c3c(=O)c2c1O [GARTANIN] | 128 (≈ 323 µM) | 128 (≈ 323 µM) | inactive | – | 128 µg/mL (≈ 323 µM) | – | –
C=CC(C)(C)c1c2c(c(O)c3c(=O)c4ccc(O)c(O)c4oc13)C=CC(C)(C)O2 [MACLURAXANTHONE] | 128 (≈ 325 µM) | – | – | – | 4 µg/mL (≈ 10.1 µM) | 4 (≈ 10.1 µM) | –
CC(C)=CCc1c2c(c3oc4c(O)ccc(O)c4c(=O)c3c1O)C=CC(C)(C)O2 [MORUSIGNIN J] | 128 (≈ 325 µM) | – | – | – | 128 µg/mL (≈ 325 µM) | – | –
CN[C@H](CC(C)C)C(=O)N[C@H]1C(=O)N[C@@H](CC(N)=O)C(=O)N[C@H]2C(=O)N[C@H]3C(=O)N[C@H](C(=O)N[C@H](C(=O)O)c4cc(O)cc(O)c4-c4cc3ccc4O)[C@H](O)c3ccc(c(Cl)c3)Oc3cc2cc(c3O[C@@H]2O[C@H](CO)[C@@H](O)[C@H](O)[C@H]2O[C@H]2C[C@](C)(N)[C@H](O)[C@H](C)O2)Oc2ccc(cc2Cl)[C@H]1O [VANCOMYCIN] | – | – | – | – | 0.25 µg/mL (≈ 0.173 µM) | – | –
C=C(C)CC[C@@H]1C[C@]2(CC=C(C)C)C(=O)/C(=C(\O)c3ccccc3)C(=O)[C@]3(CC=C(C)C)C[C@@]1(C)O[C@@]32O [XEROPHENONE A] | 128 (≈ 247 µM) | 128 (≈ 247 µM) | – | – | inactive | 128 (≈ 247 µM) | –
GENTAMICIN | 0.25 | – | – | – | – | – | 0.125
